Data reported in ChEMBL document CHEMBL1126735, “Synthesis and biological evaluation of antiplatelet 2-aminochromones” (J Med Chem, 1993).

What was measured:
Assay type in all cases: functional, Canis lupus familiaris
[1] = test system: Canis familiaris; assay: In vivo inhibitory effect on Cyclical flow reductions (CFR) induced by intracoronary platelet aggregation in stenosed Canine coronary arteries at iv dose of 100 ug/kg +10 ug/kg/min (n=10)
Method in brief: (§1)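 Adult mongrel dogs (10-15 kg, either sex), sodium pentobarbital anesthesia (30 mg/kg iv), positive-pressure ventilation. Aortic pressure via femoral artery catheter. Drug given iv via femoral vein in saline as mesylate/bismesylate salt, bolus then constant infusion. Values mean ± SEM.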

[2] = test system: Canis familiaris; assay: Time interval between the start of treatment and the first change in the CFR pattern of blood flow in the stenosed coronary artery at iv dose of 1000 ug/kg +100 ug/kg/min (n=4)
Method in brief: (§2)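 Stenosed circumflex coronary artery in pentobarbital-anesthetized open-chest mongrel dogs (10-15 kg), drug iv in saline (mesylate/bismesylate salt), bolus followed by constant infusion. Onset measured as the time from the start of drug treatment to the first change in the cyclic flow reduction pattern of coronary blood flow. Mean ± SEM.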

[3] = test system: Canis familiaris; assay: Time interval between the end of treatment and restoration of the CFR pattern of blood flow to control levels at iv dose of 1000 ug/kg +100 ug/kg/min (n=4)
Method in brief: (§3)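 Anesthetized open-chest mongrel dogs (10-15 kg) with partially obstructed circumflex coronary artery; iv bolus plus constant infusion of drug in saline as mesylate/bismesylate salt. Duration scored as the time from the end of drug treatment until the cyclic flow reduction pattern returns to control levels. Mean ± SEM.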

[4] = test system: Canis familiaris; assay: Time interval between the end of treatment and restoration of the CFR pattern of blood flow to control levels at iv dose of 100 ug/kg +10 ug/kg/min (n=10); method in brief: as §3
[5] = test system: Canis familiaris; assay: In vivo inhibitory effect on Cyclical flow reductions (CFR) induced by intracoronary platelet aggregation in stenosed Canine coronary arteries at iv dose of 30 ug/kg +3 ug/kg/min (n=4); method in brief: as §1
[6] = test system: Canis familiaris; assay: In vivo inhibitory effect on Cyclical flow reductions (CFR) induced by intracoronary platelet aggregation in stenosed Canine coronary arteries at iv dose of 1000 ug/kg +100 ug/kg/min (n=4); method in brief: as §1
[7] = test system: Canis familiaris; assay: Time interval between the start of treatment and the first change in the CFR pattern of blood flow in the stenosed coronary artery at iv dose of 100 ug/kg +10 ug/kg/min (n=10); method in brief: as §2
[8] = test system: Canis familiaris; assay: In vivo inhibitory effect on Cyclical flow reductions (CFR) induced by intracoronary platelet aggregation in stenosed Canine coronary arteries at iv dose of 300 ug/kg +30 ug/kg/min (n=4); method in brief: as §1
[9] = test system: Canis familiaris; assay: Time interval between the start of treatment and the first change in the CFR pattern of blood flow in the stenosed coronary artery at iv dose of 300 ug/kg +30 ug/kg/min (n=4); method in brief: as §2
[10] = test system: Canis familiaris; assay: Time interval between the end of treatment and restoration of the CFR pattern of blood flow to control levels at iv dose of 300 ug/kg +30 ug/kg/min (n=4); method in brief: as §3
[11] = test system: Canis familiaris; assay: In vivo inhibitory effect on Cyclical flow reductions (CFR) induced by intracoronary platelet aggregation in stenosed Canine coronary arteries at iv dose of 300 ug/kg +30 ug/kg/min (n=2-4); method in brief: as §1
[12] = test system: Canis familiaris; assay: Time interval between the start of treatment and the first change in the CFR pattern of blood flow in the stenosed coronary artery at iv dose of 300 ug/kg +30 ug/kg/min (n=2-4); method in brief: as §2
[13] = test system: Canis familiaris; assay: Time interval between the end of treatment and restoration of the CFR pattern of blood flow to control levels at iv dose of 100 ug/kg +10 ug/kg/min (n=3); method in brief: as §3
[14] = test system: Canis familiaris; assay: In vivo inhibitory effect on Cyclical flow reductions (CFR) induced by intracoronary platelet aggregation in stenosed Canine coronary arteries at iv dose of 100 ug/kg +10 ug/kg/min (n=3); method in brief: as §1
[15] = test system: Canis familiaris; assay: Time interval between the start of treatment and the first change in the CFR pattern of blood flow in the stenosed coronary artery at iv dose of 100 ug/kg +10 ug/kg/min (n=3); method in brief: as §2
[16] = test system: Canis familiaris; assay: Time interval between the start of treatment and the first change in the CFR pattern of blood flow in the stenosed coronary artery at iv dose of 300 ug/kg +30 ug/kg/min (n=3); method in brief: as §2
[17] = test system: Canis familiaris; assay: In vivo inhibitory effect on Cyclical flow reductions (CFR) induced by intracoronary platelet aggregation in stenosed Canine coronary arteries at iv dose of 300 ug/kg +30 ug/kg/min (n=3); method in brief: as §1

Cc1c(OCCN2CCN(C)CC2)ccc2c(=O)cc(N3CCOCC3)oc12
Rating [1]: 1.9
Time to onset [2]: 1 min
Time to offset [3]: 73 min
Time to offset [4]: 25 min
Rating [5]: 0
Rating [6]: 3
Time to onset [7]: 5 min
Rating [8]: 3
Time to onset [9]: 1 min
Time to offset [10]: 60 min

Cc1c(OCCN2CCCCC2)ccc2c(=O)cc(N3CCOCC3)oc12
Time to onset [2]: 7 min
Time to offset [3]: 23 min
Rating [11]: 1.3
Time to onset [12]: 2 min
Rating [6]: 2.5
Time to offset [10]: 67 min

Cc1c(OCCN2CCSCC2)ccc2c(=O)cc(N3CCOCC3)oc12
Time to offset [13]: 5.3 min
Rating [14]: 2
Time to onset [15]: 17 min
Time to onset [16]: 9 min
Rating [17]: 2.3
Time to offset [10]: 12 min
